# Records with an inconclusive call do not appear. Active and inactive are the calls of the source.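 The calls were made as follows, unless noted: active = RAM network inhibition above 8.4% in each of two replicates, 3 SD over the compound average; inconclusive = above 8.4% inhibition in only one replicate; inactive = 8.4% inhibition or less in each replicate.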
# Tests used:
# [1] = S. cerevisiae growth inhibition in permissive medium (OD615), pilot counter-assay for S. cerevisiae lifespan shortening project, permissive growth control (AID 705;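 active = growth inhibition above 25% in both replicates, a cutoff set 3 SD above the mean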); details: OD615, 24 h, at 10 µM, active compounds read high
# Method in brief: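 System: Engineered DeaD yeast | Buffer or medium: SC raffinose/galactose permissive medium | Incubation: Cells pre-grown 4 h, then 24 h compound exposure, 30 °C humidified | Measured by: Absorbance (optical density) at 615 nm | Read-out: Reduction in yeast growth (OD615)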
# [2] = S. cerevisiae growth inhibition in restrictive medium, OD615, pilot screen, restrictive growth control, yeast lifespan reduction project (AID 706;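 active = growth inhibition above a set limit, 3 SD over mean compound inhibition, in both replicates, cut at about 43% in these data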;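 also: modified DeaD lifespan yeast strain shifted to restrictive glucose medium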); details: OD615, 48 h, at 10 µM, active compounds read high
# Method in brief: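 Material: modified S. cerevisiae; Medium: glucose-based CSMM-D restrictive medium; Compound dosing: one concentration, 10 µM final, 0.25% DMSO; Incubation: 48 h compound exposure at 30 °C; Measured by: OD615.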
# [3] = doxorubicin toxicity protection in MRP-1 cells – H69AR cells, CellTiter-Glo, duplicate, MRP-1 activator project, pilot screen (AID 807;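 active = viability increase at or above a cutoff of the median across tested compounds plus 3 SD, cut at about 8.5% in these data, passing the limit was not always enough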;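 also: compound pretreatment 18-22 h then 72 h combined with doxorubicin; 0% = doxorubicin alone and 100% = vehicle without doxorubicin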); details: H69AR viability with doxorubicin, CellTiter-Glo luminescence; at 10 µM; active compounds read high
# [4] = viability of HCT116 without oncogenic beta-catenin – human colon tumor cells, pilot screen (AID 823;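 active = cell viability at or below a set limit in both duplicate runs, the limit being the all-compound median minus 4 SD, cut at about 23% in these data, passing the limit was not always enough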;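 also: 0% = wells killed by 20 µM Hyamine and 100% = untreated DMSO cell wells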); details: HCT116 beta-catenin knockout viability, CellTiter-Glo, 60 h; at 10 µM; active compounds read low
# [5] = viability of PTEN-null HCT116 cells – cell-based, HCT116 clonal line, CellTiter-Glo, pilot screen (AID 824;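 active = viability at or below 27.92% in each of two runs, the all-compound median minus 4 SD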;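 also: 0% = 20 µM Hyamine control and 100% = vehicle cell control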); details: HCT116 PTEN-deleted viability, 60 h, at 10 µM, active compounds read low
# [6] = RAM pathway blockade in budding yeast – dse1pr::URA3 reporter, 5-FOA selection, pilot screen (AID 869;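 active = inhibition over a set limit, the all-compound mean plus 3 SD, in both replicate runs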;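 also: 0% = DMSO wells with no growth and 100% = 10 µM 1-NA-PP1 with full growth; RAM network block rescues cells from 5-FOA so hits raise OD615 growth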); details: S. cerevisiae dse1pr::URA3 5-FOA growth, OD615, 2 d; at 10 µM; active compounds read high; strain carries analog-sensitive mutant Cbk1 kinase
# [7] = RAM signaling pathway blockade in yeast – S. cerevisiae, Pdr1DBD-CYC8 efflux-inhibited sensitized strain, primary screen (AID 1298);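 also: 0% = DMSO untreated cells without growth and 100% = 10 µM 1-NA-PP1 full growth; higher means more yeast growth rescued from 5-FOA killing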; details: S. cerevisiae cbk1-as DSE1-URA3 strain, 5-FOA growth OD615, 2 d; at 50 µM; active compounds read high
SMILES,growth inhibition [1],growth inhibition [2],viability increase [3],viability [4],viability [5],inhibition [6],RAM network inhibition [7]
COc1ccc(OCc2nnc3n2N=C(c2ccc(OC)cc2)CS3)cc1,7.92% (inactive),57.4% (active),-2.84% (inactive),69.9% (inactive),66.4% (inactive),2.15% (inactive),7.82% (inactive)
CCOc1ccc(NC(=O)Nc2ccc3c(c2)N(C)C(=O)CS3)cc1,-12% (inactive),-33.6% (inactive),-4.56% (inactive),98.9% (inactive),89.1% (inactive),4.93% (inactive),5.76% (inactive)
O=C(NCc1ccc(Cl)cc1)c1cccnc1,-1.45% (inactive),9.27% (inactive),-0.63% (inactive),92.8% (inactive),93.6% (inactive),1.8% (inactive),0.15% (inactive)
COc1ccc(-c2nn(-c3ccccc3)cc2C(=O)O)cc1,-8.52% (inactive),1.15% (inactive),-3.69% (inactive),105% (inactive),97% (inactive),3.71% (inactive),11.1% (inactive)
CCc1ccccc1N1CSC2=C(C#N)C(c3ccccc3F)CC(=O)N2C1 (stereo unspecified),-2.74% (inactive),35.3% (inactive),-7.03% (inactive),78.8% (inactive),76.5% (inactive),0.905% (inactive),4.09% (inactive)
Cc1ccc(C)c(NC(=O)CSc2nnc(-c3ccccc3)n2N)c1,-4.36% (inactive),-8.22% (inactive),-1.93% (inactive),109% (inactive),90.1% (inactive),1.5% (inactive),3.95% (inactive)
O=C(c1ccncc1)N1CCN(C(=O)c2cccc3ccccc23)CC1,-14.8% (inactive),-7.07% (inactive),-2.73% (inactive),101% (inactive),93.9% (inactive),2.16% (inactive),2.45% (inactive)
CCCOc1ccc(C(=O)NCc2ccco2)cc1,-13.1% (inactive),-4.49% (inactive),-1.42% (inactive),98% (inactive),93.5% (inactive),0.43% (inactive),2.65% (inactive)
CCCCNc1nc2c(c(=O)n(C)c(=O)n2C)n1CCC,-8.32% (inactive),-0.415% (inactive),0.36% (inactive),97.1% (inactive),96% (inactive),-0.375% (inactive),1.74% (inactive)
COc1ccc2oc(-c3ccccc3)c(C(=O)N3CCOCC3)c2c1,2.58% (inactive),-8.54% (inactive),-3.95% (inactive),94.3% (inactive),90% (inactive),1.52% (inactive),5.28% (inactive)
Cc1ccc(S(=O)(=O)Nc2ccc3nc(N)sc3c2)cc1,6.55% (inactive),13.4% (inactive),-4.39% (inactive),82.6% (inactive),85.5% (inactive),0.19% (inactive),2.92% (inactive)
COC(=O)C(C)Sc1nnc(Cc2cc(=O)[nH]c(=O)[nH]2)n1-c1cccc(OC)c1 (stereo unspecified),-7.95% (inactive),-0.1% (inactive),0.21% (inactive),104% (inactive),108% (inactive),2.8% (inactive),3% (inactive)
Cc1n[nH]c(=O)nc1NCc1ccccc1,-8.25% (inactive),-29% (inactive),-0.55% (inactive),95% (inactive),93.9% (inactive),1.48% (inactive),0.91% (inactive)
O=S(=O)(Cc1ccccc1)N1CCn2c(nc3ccccc32)C1,-14.1% (inactive),-0.745% (inactive),-0.75% (inactive),103% (inactive),97.5% (inactive),1.5% (inactive),4.75% (inactive)
COc1ccc(OC)c(NC2c3ccccc3C(=O)N2Cc2ccc3c(c2)OCO3)c1 (stereo unspecified),-0.33% (inactive),-3.93% (inactive),-0.47% (inactive),98% (inactive),90% (inactive),0.2% (inactive),5.4% (inactive)
CCOc1cccc(=O)c2c(C)n(Cc3ccco3)c(C)c12,-12.4% (inactive),-8% (inactive),-3.8% (inactive),92.1% (inactive),84.9% (inactive),0.975% (inactive),-0.46% (inactive)
C#CCn1c(=NC(=O)CN2C(=O)CCC2=O)sc2cccc(C)c21,-15.5% (inactive),-1.5% (inactive),-3.32% (inactive),93.3% (inactive),88.8% (inactive),1.89% (inactive),2.03% (inactive)

SMILES,growth inhibition [1],growth inhibition [2],viability increase [3],viability [4],viability [5],inhibition [6],RAM network inhibition [7]
Cc1ccc(N2C(=O)c3ccccc3C2Nc2ccccc2F)nc1 (stereo unspecified),-7.38% (inactive),-1.2% (inactive),-1.31% (inactive),88.3% (inactive),90.8% (inactive),2.46% (inactive),10.5% (inactive)
CCOC(=O)c1ccccc1Nc1cc(C)nc2nc(C)nn12,-4.38% (inactive),9.16% (inactive),-5.14% (inactive),97.6% (inactive),93% (inactive),1.52% (inactive),1.2% (inactive)
C=CCNc1nc2c(c(=O)n(C)c(=O)n2C)n1Cc1ccc(F)cc1,-0.85% (inactive),-2.67% (inactive),-2.03% (inactive),63.3% (inactive),66.9% (inactive),0.835% (inactive),2.3% (inactive)
COC(=O)c1ccc(CSc2nc3c(c(=O)n2-c2ccc(F)cc2)SCC3)o1,-7.83% (inactive),-16.6% (inactive),-3.02% (inactive),83.7% (inactive),81.3% (inactive),1.3% (inactive),1.52% (inactive)
O=C(NCc1ccc2c(c1)OCO2)c1ccc(NC(=O)C2CCCO2)cc1 (stereo unspecified),-11% (inactive),-20.2% (inactive),-2.17% (inactive),102% (inactive),103% (inactive),3.76% (inactive),4.81% (inactive)
Cn1c(C(=O)NCCN2CCCCCC2)cc2c(=O)n(C)c3ccccc3c21,-1.66% (inactive),0.56% (inactive),-5.04% (inactive),65.7% (inactive),74.9% (inactive),1.29% (inactive),5.21% (inactive)
COC(=O)c1ccc(CSc2ncn[nH]2)o1,-2.62% (inactive),3.27% (inactive),0.51% (inactive),94.7% (inactive),97.5% (inactive),0.395% (inactive),3.38% (inactive)
Cc1cc(NC(=O)CSc2c(C)[nH]c3ccccc23)no1,-11.4% (inactive),-4.25% (inactive),-1.25% (inactive),104% (inactive),89.4% (inactive),0.94% (inactive),4.64% (inactive)
Nc1ccc(SC(F)(F)F)cc1C(=O)c1ccccc1,-6.7% (inactive),-13.2% (inactive),-0.99% (inactive),74% (inactive),70.4% (inactive),-2.23% (inactive),3.77% (inactive)
Cc1nc2c3ccccc3n(CC(=O)c3ccc(F)cc3)c(=O)n2n1,-13.8% (inactive),-4.75% (inactive),-2.79% (inactive),96.8% (inactive),94.7% (inactive),3.38% (inactive),3.78% (inactive)
CC(c1cccnc1)N(C(=O)Nc1ccccc1)C1CCCCC1 (stereo unspecified),-1.48% (inactive),-10.8% (inactive),-2.35% (inactive),92.1% (inactive),91.6% (inactive),1.96% (inactive),5.08% (inactive)
O=c1[nH]cnc2c1sc(=S)n2-c1ccccc1,10.2% (inactive),29.8% (inactive),-0.17% (inactive),101% (inactive),97.1% (inactive),1.87% (inactive),8.71% (inactive)
COc1ccccc1NC(=O)CCNC(=O)Cn1ccc2ccccc2c1=O,-12.7% (inactive),-11.8% (inactive),-1.84% (inactive),96.6% (inactive),93.3% (inactive),0.74% (inactive),3.6% (inactive)
C=C(C)Cn1c(N2CCCC2)nc2c1c(=O)[nH]c(=O)n2C,-1.91% (inactive),-5.8% (inactive),-1.97% (inactive),108% (inactive),96.6% (inactive),1.32% (inactive),2.05% (inactive)
Cc1ccccc1NS(=O)(=O)c1cccc(-c2nnc(-c3ccccc3)o2)c1,-8.74% (inactive),-5.78% (inactive),-0.75% (inactive),93.6% (inactive),85.7% (inactive),3.65% (inactive),4.08% (inactive)
O=C(Nc1nnc(-c2ccc(Cl)s2)o1)C1CCCCC1,-14.7% (inactive),-4.65% (inactive),-4.45% (inactive),68.4% (inactive),63.2% (inactive),3.44% (inactive),3.62% (inactive)

# From PubChem BioAssay
